Measurements taken from ChEMBL document CHEMBL4610058, “Mariannamides A and B, new cyclic octapeptides isolated from Mariannaea elegans NBRC102301” (2020).
Active and inactive are the calls of the source. No cut-off for these calls is given here. Where a SMILES comes first, the peptide text is derived from it.

Experiments:
C2C12 [1] = test: Upregulation of SIRT1 mRNA expression in mouse C2C12 cells at 50 uM measured after 24 hrs by qRT-PCR analysis; assay type: functional, cell-based
How it was run: (§1)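 C2C12 seeded at 2×10^5 cells/well, grown to 90% confluence, then differentiated 2 days in DMEM with 2% horse serum. Treated 24 h with compound (10–50 µM), DMSO, or resveratrol 50 µM (positive control). SIRT1 mRNA measured by qRT-PCR (40 cycles, 95/60 °C), GAPDH reference, ΔΔCt vs DMSO. Triplicate; mean ± S.E.M.; one-way ANOVA with Tukey.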

C2C12 [2] = test: Upregulation of SIRT1 mRNA expression in mouse C2C12 cells at 50 uM measured after 24 hrs by qRT-PCR analysis relative to control; assay type: functional; how it was run: as §1
Escherichia coli = test: Antimicrobial activity against Escherichia coli U541 assessed as diameter of inhibition zone measured after 24 hrs by disc diffusion assay; assay type: functional
How it was run: (§2)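 Bacteria grown in Mueller Hinton broth at 37 °C for 24 h and adjusted to 0.5 McFarland. 6 mm paper discs loaded with 2 µg compound (20 µL) placed on Mueller Hinton agar spread with the suspension, then incubated 37 °C for 24 h. Inhibition-zone diameter measured including the disc. Blank 5% DMSO discs as negative control. Triplicate.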

Cryptococcus neoformans = test: Antimicrobial activity against Cryptococcus neoformans IFM 40215 assessed as diameter of inhibition zone measured after 24 hrs by disc diffusion assay; assay type: functional
How it was run: (§3)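 Yeasts pre-cultured on YPD agar at 37 °C for 24 h, suspended in Mueller Hinton broth and adjusted to 0.5 McFarland. 6 mm discs carrying 2 µg compound (20 µL) laid on Mueller Hinton agar spread with the fungal suspension, then incubated 37 °C for 24 h. Zone diameter read including the disc. 5% DMSO discs as negative control. Triplicate.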

Enterococcus faecalis = test: Antimicrobial activity against Enterococcus faecalis JCM7783 measured after 24 hrs by disc diffusion method; assay type: functional, organism-based; how it was run: as §2
Bacillus subtilis = test: Antimicrobial activity against Bacillus subtilis HA101 measured after 24 hrs by disc diffusion method; assay type: functional, organism-based; how it was run: as §2
Candida parapsilosis = test: Antimicrobial activity against Candida parapsilosis IFM 40218 measured after 24 hrs by disc diffusion method; assay type: functional, organism-based; how it was run: as §3
Staphylococcus aureus = test: Antimicrobial activity against methicillin-resistant Staphylococcus aureus N315 measured after 24 hrs by disc diffusion method; assay type: functional, organism-based
How it was run: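 Disc diffusion on Müller Hinton agar. MRSA N315 grown in Müller Hinton broth at 37 °C for 24 h, then adjusted to McFarland 0.5. Sterile 6 mm paper discs loaded with 20 µL (2 µg) of compound. Incubation at 37 °C for 24 h. Read-out is inhibition zone diameter including the disc. Negative control was discs with 5% DMSO. Triplicate; mean ± S.E.M.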

Nakaseomyces glabratus = test: Antimicrobial activity against Candida glabrata IFM 40217 measured after 24 hrs by disc diffusion method; assay type: functional, organism-based; how it was run: as §3
[3] = system: Meyerozyma guilliermondii; test: Antimicrobial activity against Candida guilliermondii TIMM 0260 measured after 24 hrs by disc diffusion method; assay type: functional, organism-based; how it was run: as §3
[Candida] auris = Antimicrobial activity against Candida auris JCM 15448 measured after 24 hrs by disc diffusion method; assay type: functional, organism-based; details: Candidozyma auris; how it was run: as §3
Candida albicans = test: Antimicrobial activity against Candida albicans IFM 40213 measured after 24 hrs by disc diffusion method; assay type: functional, organism-based; how it was run: as §3

In the case of `Oc1ccc(/C=C/c2cc(O)cc(O)c2)cc1`, the Activity (C2C12 [1]) is reported as “Active”.

In the case of `CC[C@H](C)[C@@H]1NC(=O)[C@H](C(C)C)NC(=O)[C@@H]2CCCN2C(=O)[C@H]([C@@H](C)CC)NC(=O)[C@H](CC(C)C)NC(=O)[C@@H]2CCCN2C(=O)[C@@H]2CCCN2C(=O)[C@H](CC(C)C)NC1=O` (cyclo(ILPPLIPV)), the “fold change (FC)” value (C2C12 [2]) is reported as 1.5, the “diameter of the inhibition zone (DIZ)” value (Escherichia coli) is reported as 9.4 mm and the “diameter of the inhibition zone (DIZ)” value (Cryptococcus neoformans) is reported as 7.7 mm.

`CC[C@H](C)[C@@H]1NC(=O)[C@H](CC(C)C)NC(=O)[C@@H]2CCCN2C(=O)[C@@H]2CCCN2C(=O)[C@H](CC(C)C)NC(=O)[C@H](C(C)C)NC(=O)[C@H](C(C)C)NC(=O)[C@@H]2CCCN2C1=O` (cyclo(IPVVLPPL)) was tested, and the Activity (Enterococcus faecalis) was “inactive”, the Activity (Bacillus subtilis) was “inactive” and the Activity (Escherichia coli) was “inactive”. For the same molecule, the Activity (Candida parapsilosis) was “inactive”, the Activity (Cryptococcus neoformans) was “inactive” and the Activity (Staphylococcus aureus) was “inactive”. For the same molecule, the Activity (Nakaseomyces glabratus) was “inactive”, the Activity [3] was “inactive” and the Activity ([Candida] auris) was “inactive”. The Activity (Candida albicans) was “inactive”.
